Data reported in article PMC8134988 (Heliyon, 2021).
“And” between values parts separate entries of the source, which are not always exact repeats. Equal values may be shown once.

Key:
[1] = test system: T. cruzi strain HA trypomastigotes; conditions: ref Garcia et al. 2010; cited from earlier work
[2] = test system: T. cruzi blood trypomastigotes (Talahuen strain); experiment: In vivo therapeutic response in BALB/c mice infected with T. cruzi; set-up: species or system Mus musculus (BALB/c mice); conditions: at the end of treatment
Summary of the method: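 BALB/c mice were inoculated intraperitoneally with 100 blood trypomastigotes of the Tulahuen β-gal strain taken from donor mice. From the first day of parasitaemia, seven groups (n = 6) were dosed orally at 100 mg/kg/day for 25 days with test compound, benznidazole or nothing. Parasitaemia per 0.1 mL blood was counted by hematocrit at TD0, TD25 and PTD30/60/90. Reduction was calculated per mouse against pre-treatment parasitaemia. Mice negative in all tests were scored cured.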

[3] = In vitro cytotoxicity in U-937 cells; assay type: cell-based; conditions: human, U-937 cells (non-infected)
Summary of the method: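 Non-infected U-937 cells at 10^5 cells/mL were mixed 1:1 with compound solutions at 200, 50, 12.5 and 3.125 µg/mL, alongside benznidazole, and held 72 h at 37 °C. MTT was added for 3 h, then formazan was dissolved in isopropanol/SDS and read at 570 nm. Viability was expressed versus unexposed cells, mortality as 100 − %viability, and LC50 was obtained by probit analysis.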

[4] = test system: T. cruzi Talahuen strain intracellular amastigotes; experiment: Anti-T. cruzi in vitro assay in intracellular amastigotes; assay type: cell-based, Trypanosoma cruzi; conditions: for SI (selectivity index = LC50/EC50): LC50 U-937 / EC50 T. cruzi; for antitrypanosomal activity class: classified by EC50 in μg/mL

SMILES	inhibition of the presence of the parasite [1] [%]	mice cured [2] [%]	parasitaemia status ([2]; 100 mg/kg/day)	CC50 at 72 h [3]	SI (selectivity index = LC50/EC50) [4]	antitrypanosomal activity class [4]
COc1cccc(/C=C/c2ccc3ccccc3n2)c1OC [(E)-2-(2,3-dimetoxystyryl) quinoline]	34.1					
O=C(Cn1ccnc1[N+](=O)[O-])NCc1ccccc1 [Benznidazol (BZ), Benznidazol, reference compound]		100	negative	> 200 µg/mL and 491 µM	8.7	
CC(=O)Oc1ccc(/C=C/c2ccc3cccc(OC(C)=O)c3n2)c(OC(C)=O)c1 [Compound 3g, (E)-4-(2-(8-Acetoxyquinolin-2-yl)vinyl)-1,3-phenylene diacetate]				6.9 µg/mL and 17.2 µM		moderate (Moderate activity: 25 μg/mL > EC50 < 50 μg/mL)
COc1cc(/C=C/c2ccc3cccc(OC(C)=O)c3n2)ccc1OC(C)=O [Compound 3h, (E)-2-(4-Acetoxy-3-methoxystyryl)quinolin-8-yl acetate]				5.9 µg/mL and 15.6 µM	0.2	moderate (Moderate activity: 25 μg/mL > EC50 < 50 μg/mL)
